Several values for one entry are separate records, joined by “and”; a condition that tells them apart may be missing. Equal entries are not always repeated.
Tested on: U2OS
Experiment: Multiplex assay against U2OS
Type: toxicity, cell-based
Conditions: human
In short: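 Live cells were stained at seeding with Hoechst33342, BioTracker Green Microtubule Cytoskeleton Dye, MitoTracker Red and Annexin V Alexa Fluor 680, then imaged on a CQ1 microscope at 37°C and 5% CO2 after compound addition. CellPathfinder machine-learning gating split cells into Hoechst high-intensity objects or normal cells. Normal cells were split into healthy, pyknosed or fragmented nuclei, and pyknosed cells into mitotic or apoptotic. Tubulin, mitochondrial-mass and membrane-permeability phenotypes are per cents of healthy-nucleus cells.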

[1] = 12 h, 1 µM, compound concentration 1 uM
[2] = 12 h, 10 µM, compound concentration 10 uM
[3] = 24 h, 1 µM, compound concentration 1 uM
[4] = 24 h, 10 µM, compound concentration 10 uM
[5] = 48 h, 1 µM, compound concentration 1 uM
[6] = 48 h, 10 µM, compound concentration 10 uM

SMILES: Cc1ccccc1C(=O)Nc1ccc(C(=O)N2CCCC(N(C)C)c3ccccc32)cc1.Cl (centres undefined)
- Population Apoptotic (%) [1]: 91% and 77%
- Population Fragmented Nuclei (%) [1]: 20% and 14%
- Population Healthy Nuclei (%) [1]: 70% and 79%
- Population Hoechst High Intensity Objects (%) [1]: 1%
- Population Membrane Permeable-Phenotype (%) [1]: 5% and 4%
- Population Mitochondria Different-Phenotype (%) [1]: 3% and 5%
- Population Mitotic Cells (%) [1]: 8% and 22%
- Population Normal (%) [1]: 98%
- Population Pyknosed Nuclei (%) [1]: 8% and 5%
- Population Tubulin-Different-Phenotype (%) [1]: 4% and 1%
- Total Cell Count [1]: 282 and 157
- Population Apoptotic (%) [2]: 59% and 56%
- Population Fragmented Nuclei (%) [2]: 18%
- Population Healthy Nuclei (%) [2]: 55% and 62%
- Population Hoechst High Intensity Objects (%) [2]: 4% and 1%
- Population Membrane Permeable-Phenotype (%) [2]: 14% and 15%
- Population Mitochondria Different-Phenotype (%) [2]: 11% and 25%
- Population Mitotic Cells (%) [2]: 40% and 43%
- Population Normal (%) [2]: 95% and 98%
- Population Pyknosed Nuclei (%) [2]: 25% and 19%
- Population Tubulin-Different-Phenotype (%) [2]: 8% and 15%
- Total Cell Count [2]: 213 and 83
- Population Apoptotic (%) [3]: 88% and 66%
- Population Fragmented Nuclei (%) [3]: 18% and 13%
- Population Healthy Nuclei (%) [3]: 70% and 77%
- Population Hoechst High Intensity Objects (%) [3]: 0% and 1%
- Population Membrane Permeable-Phenotype (%) [3]: 6% and 5%
- Population Mitochondria Different-Phenotype (%) [3]: 3% and 4%
- Population Mitotic Cells (%) [3]: 11% and 33%
- Population Normal (%) [3]: 99% and 98%
- Population Pyknosed Nuclei (%) [3]: 10% and 9%
- Population Tubulin-Different-Phenotype (%) [3]: 4% and 3%
- Total Cell Count [3]: 333 and 192
- Population Apoptotic (%) [4]: 71% and 46%
- Population Fragmented Nuclei (%) [4]: 16% and 27%
- Population Healthy Nuclei (%) [4]: 51% and 53%
- Population Hoechst High Intensity Objects (%) [4]: 4% and 5%
- Population Membrane Permeable-Phenotype (%) [4]: 16% and 18%
- Population Mitochondria Different-Phenotype (%) [4]: 14% and 18%
- Population Mitotic Cells (%) [4]: 28% and 53%
- Population Normal (%) [4]: 95% and 94%
- Population Pyknosed Nuclei (%) [4]: 31% and 18%
- Population Tubulin-Different-Phenotype (%) [4]: 6% and 18%
- Total Cell Count [4]: 211 and 73
- Population Apoptotic (%) [5]: 85% and 83%
- Population Fragmented Nuclei (%) [5]: 14% and 15%
- Population Healthy Nuclei (%) [5]: 71% and 72%
- Population Hoechst High Intensity Objects (%) [5]: 1%
- Population Membrane Permeable-Phenotype (%) [5]: 5% and 7%
- Population Mitochondria Different-Phenotype (%) [5]: 3% and 5%
- Population Mitotic Cells (%) [5]: 14% and 16%
- Population Normal (%) [5]: 98%
- Population Pyknosed Nuclei (%) [5]: 13% and 12%
- Population Tubulin-Different-Phenotype (%) [5]: 3% and 4%
- Total Cell Count [5]: 414 and 248
- Population Apoptotic (%) [6]: 71% and 84%
- Population Fragmented Nuclei (%) [6]: 28%
- Population Healthy Nuclei (%) [6]: 43% and 42%
- Population Hoechst High Intensity Objects (%) [6]: 8%
- Population Membrane Permeable-Phenotype (%) [6]: 17% and 11%
- Population Mitotic Cells (%) [6]: 28% and 16%
- Population Normal (%) [6]: 91%
- Population Pyknosed Nuclei (%) [6]: 28% and 29%
- Population Tubulin-Different-Phenotype (%) [6]: 7% and 13%
- Total Cell Count [6]: 206 and 93

SMILES: CN1CC[C@@]23CCCC[C@@H]2[C@@H]1Cc1ccc(O)cc13.O=C(O)C(O)C(O)C(=O)O
- Population Apoptotic (%) [1]: 38.64% and 62.96%
- Population Fragmented Nuclei (%) [1]: 1.53% and 2.17%
- Population Healthy Nuclei (%) [1]: 88.86% and 78.26%
- Population Hoechst High Intensity Objects (%) [1]: 1.51% and 0%
- Population Membrane Permeable-Phenotype (%) [1]: 1.23% and 1.85%
- Population Mitochondria Different-Phenotype (%) [1]: 0% and 11.11%
- Population Mitotic Cells (%) [1]: 61.36% and 37.04%
- Population Normal (%) [1]: 98.49% and 100%
- Population Pyknosed Nuclei (%) [1]: 9.61% and 19.57%
- Population Tubulin-Different-Phenotype (%) [1]: 0%
- Population Apoptotic (%) [2]: 33.33% and 60%
- Population Healthy Nuclei (%) [2]: 88.89% and 58.2%
- Population Hoechst High Intensity Objects (%) [2]: 0%
- Population Membrane Permeable-Phenotype (%) [2]: 1.19% and 4.7%
- Population Mitochondria Different-Phenotype (%) [2]: 0.89% and 6.71%
- Population Mitotic Cells (%) [2]: 66.67% and 40%
- Population Normal (%) [2]: 100%
- Population Pyknosed Nuclei (%) [2]: 9.52% and 5.86%
- Population Tubulin-Different-Phenotype (%) [2]: 1.49% and 0.67%
- Total Cell Count [2]: 378 and 256
- Population Apoptotic (%) [3]: 53.33% and 66.67%
- Population Fragmented Nuclei (%) [3]: 1.7% and 1.75%
- Population Healthy Nuclei (%) [3]: 91.36% and 85.96%
- Population Hoechst High Intensity Objects (%) [3]: 1.22% and 0%
- Population Membrane Permeable-Phenotype (%) [3]: 0.68% and 2.72%
- Population Mitotic Cells (%) [3]: 46.67% and 33.33%
- Population Normal (%) [3]: 98.78% and 100%
- Population Pyknosed Nuclei (%) [3]: 6.94% and 12.28%
- Population Tubulin-Different-Phenotype (%) [3]: 0.51% and 0.68%
- Population Apoptotic (%) [4]: 32.2% and 38.89%
- Population Healthy Nuclei (%) [4]: 87.76% and 63.54%
- Population Hoechst High Intensity Objects (%) [4]: 0%
- Population Membrane Permeable-Phenotype (%) [4]: 1.07% and 3.28%
- Population Mitochondria Different-Phenotype (%) [4]: 0.43% and 3.83%
- Population Mitotic Cells (%) [4]: 67.8% and 61.11%
- Population Normal (%) [4]: 100%
- Population Pyknosed Nuclei (%) [4]: 11.11% and 6.25%
- Population Tubulin-Different-Phenotype (%) [4]: 1.07% and 1.09%
- Total Cell Count [4]: 531 and 288
- Population Apoptotic (%) [5]: 45.92% and 51.61%
- Population Fragmented Nuclei (%) [5]: 4.22% and 1.42%
- Population Healthy Nuclei (%) [5]: 87.82% and 87.54%
- Population Hoechst High Intensity Objects (%) [5]: 0.88% and 0%
- Population Membrane Permeable-Phenotype (%) [5]: 0.55% and 2.44%
- Population Mitochondria Different-Phenotype (%) [5]: 0.09% and 6.91%
- Population Mitotic Cells (%) [5]: 54.08% and 48.39%
- Population Normal (%) [5]: 99.12% and 100%
- Population Pyknosed Nuclei (%) [5]: 7.95% and 11.03%
- Population Tubulin-Different-Phenotype (%) [5]: 0.37% and 1.22%
- Population Apoptotic (%) [6]: 45.36% and 57.14%
- Population Healthy Nuclei (%) [6]: 87.24% and 75.39%
- Population Hoechst High Intensity Objects (%) [6]: 0.1% and 0%
- Population Membrane Permeable-Phenotype (%) [6]: 0.68% and 1.72%
- Population Mitochondria Different-Phenotype (%) [6]: 0.34% and 3.09%
- Population Mitotic Cells (%) [6]: 54.64% and 42.86%
- Population Normal (%) [6]: 99.9% and 100%
- Population Pyknosed Nuclei (%) [6]: 9.59% and 7.25%
- Population Tubulin-Different-Phenotype (%) [6]: 0.45% and 0.34%
- Total Cell Count [6]: 1012 and 386

Reference: ChEMBL document CHEMBL5724801, “EUbOPEN Chemogenomics Library - Multiplex” (2024)
